Measurements reported in ChEMBL document CHEMBL1141332, “Cytotoxic metabolites from an Indonesian sponge Lendenfeldia sp” (J Nat Prod, 2007).

Experiments:
[1] = test system: OVCAR-3; assay: Cytotoxicity against human OVCAR-3 cells; type: functional; settings: for CC50: read-out: Log LC50 (the source's name) (converted); for TGI: read-out: Log TGI (converted)
[2] = test system: HOP-92; assay: Cytotoxicity against human HOP92 cells; type: functional; settings: for CC50: read-out: Log LC50 (the source's name) (converted); for TGI: read-out: Log TGI (converted)
[3] = test system: TK-10; assay: Cytotoxicity against human TK10 cells; type: functional; settings: for TGI: read-out: Log TGI (converted)
[4] = test system: K562; assay: Cytotoxicity against human K562 cells; type: functional; settings: for CC50: read-out: Log LC50 (the source's name) (converted); for TGI: read-out: Log TGI (converted)
[5] = test system: OVCAR-4; assay: Cytotoxicity against human OVCAR4 cells; type: functional; settings: for CC50: read-out: Log LC50 (the source's name) (converted); for TGI: read-out: Log TGI (converted)
[6] = test system: IGROV-1; assay: Cytotoxicity against human IGROV1 cells; type: functional; settings: for CC50: read-out: Log LC50 (the source's name) (converted); for TGI: read-out: Log TGI (converted)
[7] = test system: MDA-MB-231; assay: Cytotoxicity against human MDA-MB-231 cells; type: functional; settings: for TGI: read-out: Log TGI (converted)
[8] = test system: SW-620; assay: Cytotoxicity against human SW620 cells; type: functional; settings: for CC50: read-out: Log LC50 (the source's name) (converted); for TGI: read-out: Log TGI (converted)
[9] = test system: NCI/ADR-RES; assay: Cytotoxicity against human NCI/ADR-RES cells; type: functional; settings: for TGI: read-out: Log TGI (converted)
[10] = test system: A549; assay: Cytotoxicity against human A549 cells; type: functional; settings: for CC50: read-out: Log LC50 (the source's name) (converted); for TGI: read-out: Log TGI (converted)
[11] = test system: CCRF-CEM; assay: Cytotoxicity against human CCRF-CEM cells; type: functional; settings: for TGI: read-out: Log TGI (converted)
[12] = test system: RXF 393; assay: Cytotoxicity against human RXF393 cells; type: functional; settings: for TGI: read-out: Log TGI (converted)
[13] = test system: SR; assay: Cytotoxicity against human SR cells; type: functional; settings: for CC50: read-out: Log LC50 (the source's name) (converted); for TGI: read-out: Log TGI (converted)
[14] = biological target: T1, Hypoxia inducible factors; HIF-1-alpha, HIF-2-alpha (Homo sapiens, UniProt Q16665+Q99814); assay: Inhibition of 1, 10-phenanthroline-induced HIF1 activity in human T47D cells by cell based reporter assay
Outline: (§1)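 T47D cells grown in DMEM/F12 with glutamine, 10% FCS and penicillin/streptomycin at 37 °C under 5% CO2, then transiently transfected with the pHRE-TK-Luc reporter. Compounds from DMSO stocks were tested at half-log concentrations for 16 h, with luciferase read-out. IC50 was taken from curve fits of triplicate experiments.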

[15] = test system: CAKI-1; assay: Cytotoxicity against human CAKI1 cells; type: functional; settings: for TGI: read-out: Log TGI (converted)
[16] = test system: T47D; assay: Inhibition of human T47D cells assessed as cell viability under normoxic condition after 48 hrs; type: functional, cell-based
Outline: (§2)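 Neutral Red proliferation/viability assay on T47D or MDA-MB-231 cells kept in DMEM/F12 with 10% FCS at 37 °C under 5% CO2, with 48 h compound exposure. Read-out was OD540, and % inhibition = 1 − OD540(treated)/OD540(control). IC50 was derived from the concentration–response data.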

[17] = test system: T47D; assay: Inhibition of human T47D cells assessed as cell viability under hypoxic condition after 48 hrs; type: functional, cell-based; outline: as §2
[18] = test system: MDA-MB-231; assay: Inhibition of human MDA-MB-231 cells assessed as cell viability under normoxic condition after 48 hrs; type: functional, cell-based; settings: MDA-MB-231, 48 h; outline: as §2
[19] = test system: MDA-MB-231; assay: Inhibition of human MDA-MB-231 cells assessed as cell viability under hypoxic condition after 48 hrs; type: functional, cell-based; settings: MDA-MB-231, 48 h; outline: as §2
[20] = biological target: T1, Hypoxia inducible factors; HIF-1-alpha, HIF-2-alpha; assay: Inhibition of HIF1 activity in human T47D cells by cell based reporter assay; outline: as §1
[21] = test system: T47D; assay: Cell viability of human T47D cells under hypoxic condition after 16 hrs; type: functional, cell-based

## CC(=O)O[C@H]1C[C@H]2[C@@](C)(CC[C@H]3C(C)(C)CCC[C@@]32CO)[C@@H]2CC=C(C(C)=O)[C@H](C=O)[C@@]12C
[1]
  GI50: 204 nM
  CC50: 0.676 µM
  TGI: 372 nM
[2]
  GI50: 1350 nM
  CC50: 5.5 µM
  TGI: 2.75 µM
[3]
  GI50: 302 nM
  LC50: 3.39 µM
  TGI: 891 nM
[4]
  GI50: 2190 nM
  CC50: 30.2 µM
  TGI: 7.76 µM
[5]
  GI50: 575 nM
  CC50: 5.01 µM
  TGI: 1.91 µM
[6]
  GI50: 1580 nM
  CC50: 7.08 µM
  TGI: 3.31 µM
[7]
  GI50: 891 nM
  LC50: 4.57 µM
  TGI: 2.09 µM
[8]
  GI50: 162 nM
  CC50: 676 nM
  TGI: 331 nM
[9]
  GI50: 1070 nM
  LC50: 6.17 µM
  TGI: 2.57 µM
[10]
  GI50: 562 nM
  CC50: 4.68 µM
  TGI: 1.86 µM
[11]
  GI50: 347 nM
  LC50: 4.47 µM
  TGI: 1170 nM
[12]
  GI50: 295 nM
  LC50: 3.63 µM
  TGI: 1120 nM
[13]
  GI50: 288 nM
  CC50: 3.72 µM
  TGI: 759 nM

## CC(=O)C1=CC[C@H]2[C@]3(C)CC[C@H]4C(C)(C)CCC[C@]4(C(=O)O)[C@H]3CC(=O)[C@]2(C)[C@H]1C=O
[1]
  GI50: 295 nM
  CC50: 3.47 µM
  TGI: 1020 nM
[14]
  IC50: 0.5 µM
[2]
  GI50: 1910 nM
  CC50: 7.41 µM
  TGI: 3.72 µM
[3]
  GI50: 1170 nM
  LC50: 6.61 µM
  TGI: 2820 nM
[4]
  GI50: 2040 nM
  CC50: 20.9 µM
  TGI: 5.01 µM
[5]
  GI50: 813 nM
  CC50: 56.2 µM
  TGI: 4.68 µM
[15]
  GI50: 0.646 µM
  LC50: 12.9 µM
  TGI: 2.45 µM
[6]
  GI50: 2570 nM
  CC50: 50.1 µM
  TGI: 8.13 µM
[7]
  GI50: 1660 nM
  LC50: 6.31 µM
  TGI: 3.24 µM
[16]
  IC50: 1.4 µM
[8]
  GI50: 324 nM
  CC50: 3390 nM
  TGI: 1120 nM
[17]
  IC50: 1.9 µM
[18]
  IC50: 1.4 µM
[19]
  IC50: 1.5 µM
[9]
  GI50: 1910 nM
  LC50: 8.91 µM
  TGI: 4.07 µM
[20]
  IC50: 0.64 µM
[10]
  GI50: 2570 nM
  CC50: 74.1 µM
  TGI: 12.6 µM
[21]
  IC50: 3.3 µM
[12]
  GI50: 1170 nM
  TGI: 2570 nM
[13]
  GI50: 457 nM
  CC50: 6.76 µM
  TGI: 1860 nM

## CC1OC(=O)[C@H]2[C@H]1[C@@H](O)C[C@H]1[C@]3(C)CC[C@H]4C(C)(C)CCC[C@]4(C)[C@H]3C[C@@H](O)[C@]21C (some centres not stated)
[1]
  GI50: 11500 nM
  CC50: 60.3 µM
  TGI: 26300 nM
[14]
  IC50: 2.4 µM
[2]
  GI50: 17000 nM
  CC50: 93.3 µM
  TGI: 39.8 µM
[3]
  GI50: 30200 nM
  LC50: > 100 µM
  TGI: 79400 nM
[4]
  GI50: 29500 nM
  CC50: > 100 µM
  TGI: 55 µM
[5]
  GI50: 20900 nM
  CC50: > 100 µM
  TGI: 60.3 µM
[15]
  GI50: 30.9 µM
  LC50: > 100 µM
  TGI: 56.2 µM
[6]
  GI50: 30900 nM
  CC50: > 100 µM
  TGI: 81.3 µM
[7]
  GI50: 19100 nM
  LC50: 87.1 µM
  TGI: 40.7 µM
[16]
  IC50: 4.7 µM
[8]
  GI50: 12000 nM
  CC50: 52500 nM
  TGI: 25100 nM
[17]
  IC50: 5.3 µM
[18]
  IC50: 4.9 µM
[19]
  IC50: 5.4 µM
[9]
  GI50: 18600 nM
  LC50: 83.2 µM
  TGI: 39.8 µM
[20]
  IC50: 3.5 µM
[10]
  GI50: 15800 nM
  CC50: 89.1 µM
  TGI: 37.2 µM
[21]
  IC50: 6.7 µM
[12]
  GI50: 14800 nM
  LC50: 58.9 µM
  TGI: 29500 nM
[13]
  GI50: 8510 nM
  CC50: > 100 µM
  TGI: 35500 nM

## CC(=O)O[C@@H]1C[C@H]2[C@]3(C)CC[C@H]4C(C)(C)CCC[C@]4(C)[C@H]3C[C@H](O)[C@]2(C)[C@@H](C=O)[C@@H]1C(C)=O [SCALARHERBACIN A]
[1]
  GI50: 1120 nM
  CC50: 5.5 µM
  TGI: 2510 nM
[2]
  GI50: 1320 nM
  CC50: 5.5 µM
  TGI: 2.69 µM
[3]
  GI50: 1380 nM
  LC50: 6.61 µM
  TGI: 3020 nM
[4]
  GI50: 1740 nM
  CC50: 7.76 µM
  TGI: 3.72 µM
[5]
  GI50: 912 nM
  CC50: 6.61 µM
  TGI: 2.51 µM
[6]
  GI50: 1950 nM
  CC50: 8.32 µM
  TGI: 4.07 µM
[7]
  GI50: 1480 nM
  TGI: 2.88 µM
[8]
  GI50: 214 nM
  CC50: 1070 nM
  TGI: 468 nM
[9]
  GI50: 1660 nM
  LC50: 7.08 µM
  TGI: 3.47 µM
[10]
  GI50: 1230 nM
  CC50: 6.61 µM
  TGI: 2.82 µM
[11]
  GI50: 676 nM
  LC50: 6.46 µM
  TGI: 2240 nM
[12]
  GI50: 1150 nM
  LC50: 5.37 µM
  TGI: 2510 nM
[13]
  GI50: 282 nM
  TGI: 1150 nM
